# System: Rattus norvegicus
# Assay: Antihypertensive activity against methyl prednisolone acetate-induced hypertension in albino rat assessed as reduction in mean arterial pressure at 20 mg/kg, ip after 1 hr by tail-cuff method
# Format: functional, Artery
# Set-up: scale not given: the % may be the effect or the level left
# Conditions: route intraperitoneal
# Method in brief: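 Rats were albino, 200–250 g, and restrainer-trained for 10 min/day over 1 week. They were made hypertensive with s.c. methyl prednisolone acetate at 20 mg/kg/wk for 2 weeks. Each compound was suspended in 1% CMC and given i.p. at 20 mg/kg. Mean arterial BP was measured 1 h after dosing in conscious animals by CODA tail-cuff. Data are mean ± SEM, analysed by ANOVA and Dunnett test against the hypertensive control.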
row,SMILES,Activity [%]
1,Cc1ccc(C2=NN(c3n[nH]c(=S)n3-c3ccccc3)C(=O)CC2)cc1,27.3
2,CCc1ccc(C2=NN(c3n[nH]c(=S)n3-c3ccc(Cl)cc3)C(=O)CC2)cc1,42.11
3,CCc1ccc(C2=NN(c3n[nH]c(=S)n3-c3ccccc3)C(=O)CC2)cc1,38.88
4,COc1ccc(C2=NN(c3n[nH]c(=S)n3-c3ccccc3)C(=O)CC2)cc1,32.48
5,O=C1CCC(c2ccc(-c3ccccc3)cc2)=NN1c1n[nH]c(=S)n1-c1ccc(Cl)cc1,14.37
6,Cc1ccc(-n2c(N3N=C(c4ccc(Cl)cc4)CCC3=O)n[nH]c2=S)cc1,11.53
7,CC(C)Cc1ccc(C2=NN(c3n[nH]c(=S)n3-c3ccccc3)C(=O)CC2)cc1,30.51
8,COc1ccc(C2=NN(c3n[nH]c(=S)n3-c3ccc(C)cc3)C(=O)CC2)cc1,40.98
9,COc1ccc(C2=NN(c3n[nH]c(=S)n3-c3ccc(Cl)cc3)C(=O)CC2)cc1,16.09
10,O=C1CCC(c2ccc(Cl)cc2)=NN1c1n[nH]c(=S)n1-c1ccc(Cl)cc1,11.29
11,O=C1CCC(c2ccccc2)=NN1c1n[nH]c(=S)n1-c1ccc(Cl)cc1,24.84
12,O=C1CCC(c2ccc(Cl)cc2)=NN1c1n[nH]c(=S)n1-c1ccccc1,12.52
13,Cc1ccc(-n2c(N3N=C(c4ccc(-c5ccccc5)cc4)CCC3=O)n[nH]c2=S)cc1,13.13
14,Cc1ccc(C2=NN(c3n[nH]c(=S)n3-c3ccc(C)cc3)C(=O)CC2)cc1,31.25
15,Cc1ccc(C2=NN(c3n[nH]c(=S)n3-c3ccc(Cl)cc3)C(=O)CC2)cc1,41.84
16,Cc1ccc(-n2c(N3N=C(c4ccccc4)CCC3=O)n[nH]c2=S)cc1,38.83
17,O=C1CCC(c2ccccc2)=NN1c1n[nH]c(=S)n1-c1ccccc1,30.01
18,O=C1CCC(c2ccc(-c3ccccc3)cc2)=NN1c1n[nH]c(=S)n1-c1ccccc1,10.67
19,CCc1ccc(C2=NN(c3n[nH]c(=S)n3-c3ccc(C)cc3)C(=O)CC2)cc1,32.97
20,Cc1ccc(-n2c(N3N=C(c4ccc(CC(C)C)cc4)CCC3=O)n[nH]c2=S)cc1,12.5
21,CC(C)Cc1ccc(C2=NN(c3n[nH]c(=S)n3-c3ccc(Cl)cc3)C(=O)CC2)cc1,15.85

# System: Rattus norvegicus
# Assay: Antihypertensive activity against methyl prednisolone acetate-induced hypertension in albino rat assessed as reduction in mean arterial pressure at 14 mg/kg, ip after 1 hr by tail-cuff method
# Format: functional, Artery
# Set-up: scale not given: the % may be the effect or the level left
# Conditions: route intraperitoneal
# Method in brief: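 Albino rats of 200–250 g were trained in a restrainer for 10 min daily for 1 week. Hypertension was induced by s.c. methyl prednisolone acetate at 20 mg/kg/wk for 2 weeks, with an untreated control group kept alongside. Drug was given i.p. and mean arterial BP was read 1 h later in conscious rats by CODA tail-cuff. Results are mean ± SEM, compared with the hypertensive control by ANOVA and Dunnett test.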
row,SMILES,Activity [%]
1,CC(C)NCC(O)COc1cccc2ccccc12 (configuration not stated) [PROPRANOLOL],41.4
